Source: ChEMBL document CHEMBL1135823, “Discovery and SAR of a novel selective and orally bioavailable nonpeptide classical competitive inhibitor class of protein-tyrosine phosphatase 1B” (J Med Chem, 2002)

What was measured:
[1] = molecular target: Receptor-type tyrosine-protein phosphatase alpha (Homo sapiens, UniProt P18433); test: Inhibitory effect against human protein-tyrosine phosphatase alpha (PTPalpha), using p-nitrophenyl phosphate substrate at pH 5.5.
Procedure, shortened: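 Ki from pNPP hydrolysis assays at pH 5.5 with recombinant PTPα or LAR.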

[2] = molecular target: Receptor-type tyrosine-protein phosphatase F (Homo sapiens, UniProt P10586); test: Inhibitory effect against protein-tyrosine phosphatase Lar, using p-nitrophenyl phosphate as substrate at pH 5.5.
Receptor-type tyrosine-protein phosphatase F, sequence (P10586 whole entry): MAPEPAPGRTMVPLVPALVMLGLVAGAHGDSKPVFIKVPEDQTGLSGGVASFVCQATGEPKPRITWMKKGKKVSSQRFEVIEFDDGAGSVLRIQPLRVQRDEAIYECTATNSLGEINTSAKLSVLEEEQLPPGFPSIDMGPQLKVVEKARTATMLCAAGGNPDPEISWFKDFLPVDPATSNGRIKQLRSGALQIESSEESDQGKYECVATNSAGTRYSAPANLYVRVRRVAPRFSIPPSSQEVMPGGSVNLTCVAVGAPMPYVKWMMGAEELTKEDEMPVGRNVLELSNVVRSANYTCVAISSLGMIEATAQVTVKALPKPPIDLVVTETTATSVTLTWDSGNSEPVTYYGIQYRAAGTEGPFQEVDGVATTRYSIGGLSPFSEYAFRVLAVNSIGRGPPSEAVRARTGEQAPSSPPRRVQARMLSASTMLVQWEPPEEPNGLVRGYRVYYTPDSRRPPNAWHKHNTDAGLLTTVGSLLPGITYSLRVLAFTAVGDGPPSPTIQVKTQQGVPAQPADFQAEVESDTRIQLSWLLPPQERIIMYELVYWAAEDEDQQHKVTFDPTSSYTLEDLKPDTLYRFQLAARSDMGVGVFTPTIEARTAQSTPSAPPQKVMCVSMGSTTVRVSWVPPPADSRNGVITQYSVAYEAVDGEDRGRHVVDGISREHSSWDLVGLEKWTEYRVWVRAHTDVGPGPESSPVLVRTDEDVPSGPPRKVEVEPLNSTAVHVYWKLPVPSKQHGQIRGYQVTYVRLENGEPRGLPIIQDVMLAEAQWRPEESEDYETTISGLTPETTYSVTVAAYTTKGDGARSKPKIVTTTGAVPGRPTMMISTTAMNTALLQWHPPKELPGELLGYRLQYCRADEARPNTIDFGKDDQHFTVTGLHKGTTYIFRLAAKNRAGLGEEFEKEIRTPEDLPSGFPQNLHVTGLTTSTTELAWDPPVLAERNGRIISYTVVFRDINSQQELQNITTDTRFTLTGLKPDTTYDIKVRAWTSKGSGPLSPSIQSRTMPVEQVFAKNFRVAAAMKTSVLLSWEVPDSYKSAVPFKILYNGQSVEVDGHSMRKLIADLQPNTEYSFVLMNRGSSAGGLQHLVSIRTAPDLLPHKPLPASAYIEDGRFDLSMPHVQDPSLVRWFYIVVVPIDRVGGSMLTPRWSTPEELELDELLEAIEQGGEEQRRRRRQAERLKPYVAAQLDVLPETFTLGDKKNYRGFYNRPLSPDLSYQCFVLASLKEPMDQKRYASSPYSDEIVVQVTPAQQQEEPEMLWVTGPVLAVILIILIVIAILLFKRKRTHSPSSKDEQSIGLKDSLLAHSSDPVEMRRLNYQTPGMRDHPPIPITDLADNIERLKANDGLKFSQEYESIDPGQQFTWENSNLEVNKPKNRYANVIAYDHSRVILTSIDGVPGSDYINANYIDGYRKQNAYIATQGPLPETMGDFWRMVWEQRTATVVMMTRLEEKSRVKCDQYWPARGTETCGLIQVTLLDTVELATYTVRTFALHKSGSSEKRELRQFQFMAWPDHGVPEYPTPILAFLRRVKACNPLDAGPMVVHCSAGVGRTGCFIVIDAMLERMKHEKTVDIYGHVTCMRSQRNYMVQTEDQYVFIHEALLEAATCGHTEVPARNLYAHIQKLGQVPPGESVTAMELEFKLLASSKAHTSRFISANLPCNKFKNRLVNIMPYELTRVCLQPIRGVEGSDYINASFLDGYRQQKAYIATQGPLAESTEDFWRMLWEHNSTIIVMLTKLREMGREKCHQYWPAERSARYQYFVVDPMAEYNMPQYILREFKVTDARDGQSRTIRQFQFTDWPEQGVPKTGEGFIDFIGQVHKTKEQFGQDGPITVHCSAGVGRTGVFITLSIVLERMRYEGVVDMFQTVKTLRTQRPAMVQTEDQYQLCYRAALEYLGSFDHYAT

[3] = molecular target: T1, Tyrosine-protein phosphatase non-receptor type 1 (Homo sapiens, UniProt P18031); test: Inhibitory effect against recombinant human PTP1B (Protein Tyrosine phosphatase 1B) using p-nitrophenyl phosphate substrate at pH 5.5
T1 sequence (P18031 whole entry): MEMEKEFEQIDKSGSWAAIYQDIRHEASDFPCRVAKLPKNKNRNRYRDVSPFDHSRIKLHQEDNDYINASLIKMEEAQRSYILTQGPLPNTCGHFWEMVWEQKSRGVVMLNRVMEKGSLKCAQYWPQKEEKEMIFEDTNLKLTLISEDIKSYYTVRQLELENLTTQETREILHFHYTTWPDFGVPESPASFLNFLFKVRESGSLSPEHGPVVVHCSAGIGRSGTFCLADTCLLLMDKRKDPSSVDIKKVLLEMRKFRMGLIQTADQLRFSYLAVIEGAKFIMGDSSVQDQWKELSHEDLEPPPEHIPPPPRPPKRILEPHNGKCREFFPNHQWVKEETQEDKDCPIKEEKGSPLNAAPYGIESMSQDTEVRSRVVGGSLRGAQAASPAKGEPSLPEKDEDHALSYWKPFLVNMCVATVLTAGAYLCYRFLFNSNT
Procedure, shortened: (§1)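 Enzyme is a soluble recombinant human PTP1B (residues 1–321). Ki is measured at pH 5.5 with p-nitrophenyl phosphate (pNPP) as substrate.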

[4] = molecular target: T1, Tyrosine-protein phosphatase non-receptor type 1; test: Inhibitory effect against recombinant human protein-tyrosine phosphatase 1B (PTP1B), using p-nitrophenyl phosphate substrate at pH 5.5.
[5] = molecular target: T1, Tyrosine-protein phosphatase non-receptor type 1; test: Inhibition of human recombinant Protein-tyrosine phosphatase 1B.; procedure, shortened: as §1
[6] = molecular target: T2, Tyrosine-protein phosphatase non-receptor type 2 (Homo sapiens, UniProt P17706); test: Inhibition of T cell protein tyrosine phosphatase (TC-PTP) at pH 7.0; format: single protein
T2 sequence (P17706 whole entry): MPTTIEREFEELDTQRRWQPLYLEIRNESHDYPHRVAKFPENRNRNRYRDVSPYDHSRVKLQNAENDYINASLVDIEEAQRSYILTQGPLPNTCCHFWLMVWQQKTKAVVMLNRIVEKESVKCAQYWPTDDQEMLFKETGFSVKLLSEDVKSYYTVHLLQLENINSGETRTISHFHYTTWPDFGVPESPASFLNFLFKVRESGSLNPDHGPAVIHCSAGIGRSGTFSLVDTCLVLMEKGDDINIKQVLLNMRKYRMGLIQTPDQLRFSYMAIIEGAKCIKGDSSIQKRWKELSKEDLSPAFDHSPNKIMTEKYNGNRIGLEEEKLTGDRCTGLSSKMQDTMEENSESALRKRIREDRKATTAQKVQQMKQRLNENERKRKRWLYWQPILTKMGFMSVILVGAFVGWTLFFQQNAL
Procedure, shortened: (§2)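 Ki from a pNPP hydrolysis assay with recombinant TC-PTP, run at pH 7.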

[7] = molecular target: T1, Tyrosine-protein phosphatase non-receptor type 1; test: Inhibitory effect against recombinant human Protein-tyrosine phosphatase 1B (PTP1B) using p-nitrophenyl phosphate substrate at pH 5.5;ND is not determined; procedure, shortened: as §1
[8] = molecular target: T2, Tyrosine-protein phosphatase non-receptor type 2; test: Inhibitory effect against inhibitory effect against T cell protein tyrosine phosphatase (TC-PTP) using p-nitrophenyl phosphate as substrate at pH 7.0; procedure, shortened: as §2
[9] = Pharmacokinetic Parameter Vss was reported for Protein Tyrosine Phosphatase 1B; format: ADME, organism-based; details: in vivo; read-out: Vss
[10] = Pharmacokinetic Parameter clearance was reported for Protein Tyrosine Phosphatase 1B; format: ADME, organism-based; details: in vivo
[11] = Oral bioavailability; format: ADME, organism-based; details: eutheria, in vivo, read-out: f (po)
[12] = Pharmacokinetic Parameter half life was reported for Protein Tyrosine Phosphatase 1B; format: ADME, organism-based; details: in vivo

Receptor-type tyrosine-protein phosphatase alpha, sequence (P18433 whole entry): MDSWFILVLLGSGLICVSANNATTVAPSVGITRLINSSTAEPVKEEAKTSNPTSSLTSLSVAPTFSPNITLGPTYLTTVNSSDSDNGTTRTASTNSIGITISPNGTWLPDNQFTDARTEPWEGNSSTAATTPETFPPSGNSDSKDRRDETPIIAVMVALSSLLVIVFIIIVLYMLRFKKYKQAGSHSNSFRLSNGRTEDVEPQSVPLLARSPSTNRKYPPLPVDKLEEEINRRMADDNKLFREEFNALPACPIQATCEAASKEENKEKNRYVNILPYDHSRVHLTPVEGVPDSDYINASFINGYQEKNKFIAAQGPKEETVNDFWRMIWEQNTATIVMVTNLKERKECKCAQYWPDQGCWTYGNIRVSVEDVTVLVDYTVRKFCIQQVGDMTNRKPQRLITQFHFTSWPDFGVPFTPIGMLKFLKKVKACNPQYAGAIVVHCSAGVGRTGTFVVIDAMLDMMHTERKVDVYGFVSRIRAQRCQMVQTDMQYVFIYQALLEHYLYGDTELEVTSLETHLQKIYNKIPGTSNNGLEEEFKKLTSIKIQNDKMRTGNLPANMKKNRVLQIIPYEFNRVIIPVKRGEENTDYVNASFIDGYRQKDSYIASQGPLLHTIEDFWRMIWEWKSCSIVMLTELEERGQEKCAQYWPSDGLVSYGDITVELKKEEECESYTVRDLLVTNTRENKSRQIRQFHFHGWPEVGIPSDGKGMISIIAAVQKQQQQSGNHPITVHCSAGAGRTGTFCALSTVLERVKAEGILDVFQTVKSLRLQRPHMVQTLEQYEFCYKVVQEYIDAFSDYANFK

## O=C(O)C(=O)Nc1ccc(I)cc1C(=O)O
[1]
  Ki: 89 µM
[2]
  Ki: 420 µM
[3]
  Ki: 14 µM

## O=C(O)C(=O)Nc1cc2[nH]ccc2cc1C(=O)O
[1]
  Ki: 180 µM
[4]
  Ki: 8 µM
[2]
  Ki: 450 µM

## O=C(O)C(=O)Nc1cc(-c2ccsc2)sc1C(=O)O
[1]
  Ki: 200 µM
[4]
  Ki: 11 µM
[2]
  Ki: 90 µM

## O=C(O)C(=O)Nc1sc2c(c1C(=O)O)CCCCC2
[1]
  Ki: 320 µM
[4]
  Ki: 12 µM
[2]
  Ki: 400 µM

## CN1CCc2c(sc(NC(=O)C(=O)O)c2C(=O)O)C1
[5]
  Ki: 11 µM
[4]
  Ki: 1 µM
[6]
  Ki: 22 µM

## O=C(O)C(=O)Nc1sc2c(c1C(=O)O)CCC2
[1]
  Ki: 340 µM
[4]
  Ki: 12 µM
[2]
  Ki: 900 µM

## O=C(O)C(=O)Nc1cc(-c2ccc(Oc3ccccc3)cc2)sc1C(=O)O
[1]
  Ki: 93 µM
[4]
  Ki: 26 µM

## COc1ccc(-c2cc(NC(=O)C(=O)O)c(C(=O)O)s2)cc1OC
[1]
  Ki: 980 µM
[4]
  Ki: 25 µM

## O=C(O)C(=O)Nc1cscc1C(=O)O
[7]
  Ki: 75 µM

## O=C(O)C(=O)Nc1sc2c(c1C(=O)O)CCC(O)C2 (stereo unspecified)
[1]
  Ki: 215 µM
[4]
  Ki: 2 µM

## Cc1cccc(C(=O)O)c1NC(=O)C(=O)O
[1]
  Ki: > 2000 µM
[2]
  Ki: > 2000 µM
[3]
  Ki: 1100 µM

## O=C(O)C(=O)Nc1sc2c(c1C(=O)O)CCN(CCc1ccncc1)C2
[5]
  Ki: 8.7 µM
[6]
  Ki: 13 µM

## O=C(O)C(=O)Nc1sc2c(c1C(=O)O)CCN(CCc1ccc(-c3ccccc3)cc1)C2
[5]
  Ki: 8 µM
[6]
  Ki: 12 µM

## O=C(O)C(=O)Nc1cc(-c2cccc([N+](=O)[O-])c2)sc1C(=O)O
[1]
  Ki: 700 µM
[4]
  Ki: 4.7 µM
[2]
  Ki: 165 µM

## O=C(O)C(=O)Nc1sc2c(c1C(=O)O)CCN(CCC(c1ccccc1)c1ccccc1)C2
[5]
  Ki: 5.9 µM

## O=C(O)C(=O)Nc1sc2c(c1C(=O)O)CCN(CCc1ccsc1)C2
[5]
  Ki: 9 µM
[6]
  Ki: 12 µM

## O=C(O)C(=O)Nc1ccc(-c2ccccc2)cc1C(=O)O
[1]
  Ki: 280 µM
[4]
  Ki: 14 µM
[2]
  Ki: 700 µM

## O=C(O)C(=O)Nc1sc2c(c1C(=O)O)CCN(CCc1ccccn1)C2
[5]
  Ki: 12 µM
[6]
  Ki: 19 µM

## O=C(O)C(=O)Nc1cc(-c2ccccc2)sc1C(=O)O
[1]
  Ki: 250 µM
[4]
  Ki: 13 µM
[2]
  Ki: 90 µM

## COc1cc(OC)cc(-c2cc(NC(=O)C(=O)O)c(C(=O)O)s2)c1
[1]
  Ki: 1790 µM
[4]
  Ki: 8 µM

## O=C(O)C(=O)Nc1ccsc1C(=O)O
[1]
  Ki: > 2000 µM
[4]
  Ki: 37 µM
[2]
  Ki: 2000 µM

## O=C(O)C(=O)Nc1sc2c(c1C(=O)O)CCN(Cc1ccc3ccccc3n1)C2
[5]
  Ki: 29 µM
[4]
  Ki: 1.8 µM

## O=C(O)C(=O)Nc1sc2c(c1C(=O)O)CCN(Cc1ccc3ccccc3c1)C2
[5]
  Ki: 42 µM
[8]
  Ki: 34 µM

## O=C(O)C(=O)Nc1sc2c(c1C(=O)O)CCSC2
[1]
  Ki: 100 µM
[4]
  Ki: 8.3 µM

## O=C(O)C(=O)Nc1sc2c(c1C(=O)O)CCN(Cc1cccnc1)C2
[5]
  Ki: 12 µM
[4]
  Ki: 0.9 µM

## O=C(O)C(=O)Nc1sc2c(c1C(=O)O)CCN(CCc1ccc(OCc3ccccc3)cc1)C2
[5]
  Ki: 15 µM
[6]
  Ki: 10 µM

## O=C(O)C(=O)Nc1sc2c(c1C(=O)O)CCNC2
[9]
  Vd: 0.9 L/kg
[5]
  Ki: 4.7 µM
[4]
  Ki: 0.29 µM
[6]
  Ki: 9.4 µM
[10]
  clearance: 6.4 mL/min/kg
[11]
  bioavailability: 56%
[12]
  half-life: 2.8 h

## O=C(O)C(=O)Nc1cc(-c2ccc(F)cc2)sc1C(=O)O
[1]
  Ki: 210 µM
[4]
  Ki: 8 µM
[2]
  Ki: 110 µM
